# Assay results taken from article PMC12239663 (Journal of the American Chemical Society, 2024).
# Like-named read-outs stand apart in the source and are kept apart here.
# Experiments:
# [1] = molecular target: T1, SgvP (Streptomyces griseoviridis, UniProt R9USI6); test: Type I binding spectra, titration of SgvP with 2
# [2] = molecular target: T1, SgvP; assay type: biochemical; details: Fdx/Fdr, Opt13, NADP+, TCEP, no apparent intermediates detected
# Method in brief: (§1)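 Reactions were run under standard conditions, with a control reaction lacking P450. Peaks containing m/z 496 and m/z 512 were taken as singly- and doubly-oxidized by-products.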
# [3] = molecular target: T1, SgvP; test: In vitro reconstitution of C–S bond formation, SgvP with CamB/CamA; assay type: biochemical; details: CamB/CamA as redox partners, relative to Fdx/Fdr
# [4] = tested on: SgvP-RhFRed; test: Enzymatic reaction with SgvP-RhFRed chimera; assay type: biochemical, Streptomyces griseoviridis; details: NADP+, Opt13 for NADPH regeneration; without TCEP; LC-MS
# [5] = tested on: FNS2; test: Activity of homolog P450-RhFRed chimera FNS2; assay type: biochemical; details: cell lysates, range of conditions
# [6] = tested on: NK82; test: Activity of homolog P450-RhFRed chimera NK82; assay type: biochemical; details: cell lysates, range of conditions
# [7] = tested on: YY64; test: Activity of homolog P450-RhFRed chimera YY64; assay type: biochemical; details: cell lysates, range of conditions
# [8] = tested on: SgvP P237T; test: Enzymatic reaction with SgvP mutant P237T; assay type: biochemical, Streptomyces griseoviridis; details: substrate 2; same reaction conditions as wild-type SgvP
# [9] = tested on: SgvP P237T with A238 mutated to threonine; test: Enzymatic reaction with SgvP double mutant P237T, A238 to threonine; assay type: biochemical, Streptomyces griseoviridis; details: substrate 2; P237T activity partially rescued by mutating A238 to threonine
# [10] = tested on: SgvP L337F; test: Enzymatic reaction with SgvP mutant L337F; assay type: biochemical, Streptomyces griseoviridis; details: substrate 2; same reaction conditions as wild-type SgvP
# Method in brief: as §1
# [11] = tested on: SgvP mutants; test: LC-MS by-product analysis of reactions with SgvP mutants; assay type: biochemical, Streptomyces griseoviridis; details: singly- (m/z = 496) and doubly-oxidized (m/z = 512) by-products, substrate 2
# Method in brief: as §1
# [12] = Stability under air at ambient temperature; assay type: physicochemical; details: two weeks
# [13] = Stability in aqueous buffer; assay type: physicochemical
# [14] = Behavior toward chemical oxidants; assay type: physicochemical
substance,measurement,setting,value
pre-griseoviridin [compound 2],binding spectrum type,[1]; SgvP incubated with various concentrations of 2,characteristic type I binding spectrum
same,Kd relative to that of TleB (fold lower),[1]; SgvP–2 Kd lower than TleB Kd,2.5 fold
same,Kd relative to that of PtmO5,[1]; SgvP–2 Kd vs PtmO5 Kd,one order of magnitude higher
same,λmax after shift on binding of 2,"[1]; type I binding spectrum, λmax shifted from 421 nm",386 nm
same,conversion to griseoviridin (1),[2],nearly full conversion to griseoviridin (1) in approximately three hours
same,conversion to griseoviridin (1),[3],Analogous results
same,product of incubation with SgvP-RhFRed,[4],yielded only disulfide
same,activity of homolog chimera with 2,[5],none of the homologs exhibited any activity
same,activity of homolog chimera with 2,[6],none of the homologs exhibited any activity
same,activity of homolog chimera with 2,[7],none of the homologs exhibited any activity
same,NMR yield of griseoviridin,[8],7%
same,NMR yield of griseoviridin,[9],25%
same,activity relative to wild-type enzyme,[10],comparable – if not slightly enhanced – activity to the wild-type enzyme
same,by-products formed,[11],several oxidized by-products had formed
same,stability: degradation,[12],"remarkably stable, with no discernable degradation even after two weeks"
same,disulfide formation with TCEP,[13]; TCEP added to the reaction mixture as a reductant,disulfide formation was effectively prevented
same,product in absence of SgvP-RhFRed or in buffer and co-solvent alone,"[13]; aqueous conditions, exposure to oxygen, no TCEP, LC-MS",disulfide as the only product
same,production of 1 with chemical oxidants,[14]; mCPBA or basic H2O2,we did not observe the production of 1
same,outcome of treatment with mCPBA,"[14]; mCPBA, crude NMR, sulfinic and sulfonic acids of 2 tentatively detected by LC-MS",intractable mixture
same,outcome of treatment with basic H2O2,[14]; series of basic hydrogen peroxide conditions,"ester hydrolysis, S-oxidation, or broad degradation"
